The list is not random: actives were taken first. Their share in the collection is about 2.3%.
TAAR1 antag: human TAAR1 antagonism. Q96RJ0. CHO RD-HGA16 TAAR1, Fluo-8 calcium fluorescence, antagonist. inhibition, % at 3 µM. 360,000 compounds, 1.5% hits;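 active = inhibition above a per-plate cutoff, the mean inhibition of test compounds on that plate plus 3 SD, cut at about 49% in these data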;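 also: 0% = DMSO plus EC80 beta-PEA response and 100% = DMSO alone without agonist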
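Material: CHO RD-HGA16 cells bearing hTAAR1; compound dosing: one-point dosing, 3 µM nominal final; schedule: dye loading 75 min at 37 °C, then 30 min room temperature; measured by: calcium fluorescence with Fluo-8; control set: vehicle and agonist controls; replication: n of 1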
TAAR1 ag: human TAAR1 agonism. Q96RJ0. CHO RD-HGA16 TAAR1, Fluo-8 calcium fluorescence; vehicle wells 0%, saturating PEA agonist 100%. activation, % at 3 µM. 360,000 compounds, 0.99% hits;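 active = activation above the mean activation of all test compounds in the run plus 3 SD, cut at about 38% in these data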
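System: CHO RD-HGA16 cells carrying human TAAR1 plus Gα16; Incubation: 17-24 h seeding, 75 min 37 °C dye, 30 min RT; Measured by: Fluo-8 fluorescence, 5 s baseline then 140 s kinetic read; Control set: DMSO and PEA EC100; Replication: single well for each compound.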
V1R ag counter: V1a receptor agonism, counter-screen for OXTR agonists | P37288 | 320,000 compounds, 0.25% hits | CHO-V1R cells, Fluo-8 calcium fluorescence, agonist mode; 0% DMSO, 100% 3 nM vasopressin | activation, % at 3 µM;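 active = activation above the mean activation of all tested compounds plus 3 SD, per screening run, cut at about 20% in these data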;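 also: signal is peak over basal fluorescence ratio across a 100 second FLIPR read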
Target sequence (P37288 whole entry, looked up): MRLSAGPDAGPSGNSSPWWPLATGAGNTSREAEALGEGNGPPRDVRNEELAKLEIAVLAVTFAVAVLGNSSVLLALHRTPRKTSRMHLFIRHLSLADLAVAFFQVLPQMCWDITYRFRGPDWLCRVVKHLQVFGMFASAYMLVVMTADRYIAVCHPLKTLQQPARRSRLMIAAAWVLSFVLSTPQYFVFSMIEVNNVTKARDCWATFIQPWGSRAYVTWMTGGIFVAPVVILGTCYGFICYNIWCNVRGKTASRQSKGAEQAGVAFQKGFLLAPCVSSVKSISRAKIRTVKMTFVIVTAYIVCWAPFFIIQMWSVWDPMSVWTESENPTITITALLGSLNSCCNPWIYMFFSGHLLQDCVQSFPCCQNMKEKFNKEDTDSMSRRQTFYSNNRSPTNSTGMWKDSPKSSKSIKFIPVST
OXTR ag: agonists of human oxytocin receptor. AID 2435. 320,000 compounds, 0.32% hits. P30559. activation, % at 3 µM. CHO-OTR cells, Fluo-8 calcium fluorescence; normalized: DMSO 0%, oxytocin 100%;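 active = activation above the mean of all tested compounds plus 3 SD, cutoff set per screening run, cut at about 20% in these data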;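 also: peak over basal fluorescence ratio from a 100 s FLIPR kinetic read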
OXTR potentiator: potentiates the human oxytocin receptor response | P30559 | CHO-OTR cells, Fluo-8 calcium fluorescence, potentiator mode; 0% = oxytocin EC15, 100% = EC100 | activation, % at 3 µM | 320,000 compounds, 0.061% hits;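 active = activation above that plate's cutoff, the mean activation of tested compounds plus 3 SD, cut at about 6.6% in these data, passing the limit was not always enough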;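 also: 100% uses oxytocin at 75 nM as the full agonist control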
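Replication – single well per compound, singlicate · Assay system – CHO cell line stably expressing human OTR · Timing – 6 min pre-incubation, 100 s read · Measure – normalized max/min fluorescence ratio, % activation · Doses – 3.0 µM, one dose · Detection – Fluo-8 calcium dye fluorescence · Probe or stimulus – oxytocin near EC15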
The depositor's hits bear a star; . = not tested or not shown.

SMILES	TAAR1 antag	TAAR1 ag	V1R ag counter	OXTR ag	OXTR potentiator
O=C(CCCNC(=O)c1ccc(Cl)cc1)Nc1nccs1	-32	0	0	2	8
CCN(CC)c1ccc2c(-c3ccc(S(=O)(=O)O)cc3S(=O)(=O)[O-])c3ccc(=[N+](CC)CC)cc-3oc2c1	.	.	180*	266*	-10
COc1ccc(S(=O)(=O)N2CCCCC2)cc1NC(=O)CN(Cc1ccco1)Cc1ccco1	64*	17	8	2	-13
COc1cccc(NC(=O)Nc2ccncc2)c1	-9	17	1	2	5
CCCCCCCCOC(=O)c1c(CSC(=N)N)n(C)c2cc(Br)c(OC(C)=O)cc12	-16	90*	10	10	1
Cc1cc(C)c(NC(=O)COC(=O)c2ccc([N+](=O)[O-])s2)c(C)c1	-15	3	2	-1	-6
O=C(/C=C\c1ccco1)Nc1nc(-c2ccc3ccccc3c2)cs1	49*	9	2	-1	-6
COc1ccc(/C=N/NC(=O)c2ccoc2C)cc1COc1c(C)cccc1C	68*	6	3	3	-17
Cc1ccccc1-c1nc(P(=O)(c2ccccc2)c2ccccc2)c(N2CCOCC2)o1	-38	8	-1	-3	6
Cc1nn(-c2ccccc2)c2c1C(c1ccc([N+](=O)[O-])cc1)N1C(=N2)C(=O)Nc2ccccc21 (stereo not drawn)	51*	5	0	-3	-4
CCOC(=O)C(Cc1ccc(NC(=O)/C(=C/c2ccccc2)NC(=O)c2ccccc2)cc1)N1C(=O)c2ccccc2C1=O (stereo not drawn)	13	7	2	4	1
CCc1noc(C)c1C(=O)OCC(=O)Nc1nc(-c2ccc(F)c(F)c2)cs1	69*	13	8	3	-10
COc1cccc(NC(=O)CN(C)C(=O)c2cn(-c3ccccc3)nc2-c2cccnc2)c1	44	12	1	0	-4
CCn1c(C)nc2cc(C(=O)NNC(=S)Nc3ccc(F)cc3)ccc21	-39	4	0	0	-2
CCN(C[C@H]1N[C@@](C)(C(=O)OC)[C@H]2C(=O)N(Cc3ccccc3)C(=O)[C@@H]12)C(=O)c1ccc(C(C)(C)C)cc1	51*	11	1	-2	-2
Oc1ccc(Cl)cc1CNCc1ccc(Cl)cc1	8	49*	4	15	-10
CCOc1ccc(N2C(=O)CC(SCCN)C2=O)cc1 (stereo not drawn)	-9	4	2	3	5
Cc1ccc(-n2[nH]c(C)c(C=Nc3ccc(S(=O)(=O)N4CCOCC4)cc3)c2=O)c(C)c1	-1	1	-1	-1	2
O=C(Cn1cnc2ccccc21)N1CCc2ccccc21	15	1	1	1	-1
CC(C)Oc1ccc(C(=O)Nc2cccc(S(=O)(=O)N3CCCC3)c2)cc1	-4	1	4	3	-10
CN(C)S(=O)(=O)c1cccc(C(=O)OCC(=O)Nc2sccc2C(N)=O)c1	75*	41*	10	18	-25
OCc1cccc(-c2cnc3c(Nc4cccc(OC(F)(F)C(F)F)c4)nccn23)c1	60*	5	.	.	.
Cc1cc(=O)[nH]c(SCC(=O)/C=C2\N(C)c3ccccc3C2(C)C)n1	30	13	7	23*	-16
CSCC[C@H](NC(=O)NCc1ccccc1F)C(=O)O	-6	0	1	0	-6
COC(=O)C1=C(C)N(C)C(=NCc2ccc(OC)cc2)NC1c1ccc(Cl)cc1 (stereo not drawn)	-11	6	.	.	.
SMILES	TAAR1 antag	TAAR1 ag	V1R ag counter	OXTR ag	OXTR potentiator
Cc1cccc(C)c1NC(=O)C(C1CC1)n1c(=O)c(-c2cc3ccccc3[nH]2)nc2ccccc21 (stereo not drawn)	-16	2	.	.	.
COc1ccc(C2C(C(=O)c3ccccc3)N3c4ccccc4C=CC3C2[N+](=O)[O-])cc1 (stereo not drawn)	19	43*	.	.	.
O=C1NC[C@H](c2ccccc2)OC(=O)[C@@H](Cc2ccc(F)cc2)C/C=C\C[C@H]1CC(=O)N(CCO)Cc1ccccc1	81*	49*	2	2	-11
COc1ccc(-c2noc(CCC(=O)N3CCN(c4cccc(OC)c4)CC3)n2)cc1	53*	11	.	.	.
COc1ccccc1/C=C1/C(=O)N(c2ccccc2)N=C1C	16	37*	19	3	-10
O=C(OCC(=O)N(CCc1ccccc1)Cc1ccccc1)c1ccccc1O	48	4	6	2	-12
C=CCNc1nc(-c2sc(NC(=O)C(C)(C)C)nc2C)c(-n2cc(-c3ccccc3)nn2)s1	61*	7	.	.	.
CC(NC(=O)OC(C)(C)C)C(=O)NC(CCC(=O)OCc1ccccc1)C(N)=O (stereo not drawn)	-4	5	0	0	0
CN1Cc2sc(NC(=S)NC(=O)c3ccccc3)c(C#N)c2CC1(C)C	10	13	34*	32*	-10
Cc1ccc(-n2nc3c(=O)n(CCCC(=O)NCCc4ccccc4C)nc(C)c3c2C)cc1	-22	40*	3	-1	-6
O=C(CSc1ccccc1)N/N=C/c1ccccc1O	0	16	2	2	-8
CCN(CC)S(=O)(=O)c1ccc(/C=C/C(=O)OCC(=O)Nc2cccc3ccccc23)cc1	1	2	1	-2	-3
N#C/C=C(/N)N1CCN(c2ccc(Cl)c(Cl)c2)CC1	17	38*	4	6	-10
CCOC(=O)c1ccccc1NC(=O)COC(=O)C1CCN(S(=O)(=O)c2ccccc2C(=O)OC)CC1	49*	11	-1	0	-8
CCC1(c2ccccc2)NC(=O)N(CC(=O)Nc2cc(S(=O)(=O)N3CCCCCC3)ccc2OC)C1=O (stereo not drawn)	70*	15	0	-1	-15
O=C1CCCN1CCCNc1nc(NCc2ccccc2)nc2ccsc12	105*	129*	.	.	.
CCC(C)NC(=S)N1CCN(C)CC1 (stereo not drawn)	-6	2	1	0	-16
COc1ccc2[nH]c3c4c(ccc3c2c1)C(=O)C=CC4=O	77*	44*	.	.	.
CC1=CC2=NC(=O)/C(=C\c3cc(C)n(-c4cccc(Cl)c4)c3C)C(=N)N2O1	-6	-2	0	-1	-4
COc1ccc(/C=N/OCC(=O)NC(c2ccccc2)c2ccccc2)c(OC)c1	-2	1	4	7	-14
O=[N+]([O-])c1ccc(N2CCN(Cc3ccccc3)CC2)s1	19	0	1	-1	-17

Screens: PubChem, The Scripps Research Institute Molecular Screening Center
